These results are taken from publication PMC10764271 (Saudi Pharmaceutical Journal : SPJ, 2023).

For orientation: IC50 means the concentration needed to halve the response being measured.

Like-named read-outs stand apart in the source and are kept apart here.

What all share (format): cell-based, human
The subject of assay [1] is MDA-MB-231. The assay can be described thus: MTT cytotoxicity assay, MDA-MB-231. Put shortly:
(§1)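 Cells grown in DMEM with 10 % FBS and 1 % antibiotics (100 U/ml penicillin), seeded at 1.0 × 10^4 cells/well and left 24 h at 37 °C, 5 % CO2. Medium replaced; test compound at 5, 10, 25 and 50 μM for 48 h. MTT (5 mg/mL solution) added for 4 h; formazan dissolved in DMSO; A570 read. Triplicates. % viability versus untreated cells; IC50 from dose–response analysis.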

The subject of assay [2] is MCF-7. The assay can be described thus: MTT cytotoxicity assay, MCF-7. Put shortly:
as §1

Assay [3] deals with MCF-10A. As to the kind of experiment: MTT cytotoxicity assay, normal breast cell line MCF-10A. The note with it: read-out: IC50 Values MCF-10A, 48 h. Put shortly:
as §1
For orientation: Tetrazolium dyes change colour on reduction, which living cells bring about.

The mark [4] stands for this setting: Homo sapiens, MDA-MB-231, 48 h, read-out: IC50 Values MDA-MB-231, MTT, 48 h, ±SD.
The mark [5] stands for this setting: Homo sapiens, MCF7, 48 h, read-out: IC50 Values MCF-7, MTT, 48 h, ±SD.

Regarding `N.N.[Cl][Pt][Cl]` [Cisplatin, reference compound], the IC50 in assay [1] (read-out: IC50 Values MDA-MB-231, MTT, 48 h, ±SD) was 27 ± 0.8 µM; in assay [2] (read-out: IC50 Values MCF-7, MTT, 48 h, ±SD), 24.1 ± 0.8 µM; in assay [3] (MTT, normal breast cell line, ±SD) it was 64.6 ± 0.5 µM.

Turning to `Oc1ccccc1C=Nc1cccnc1NCc1ccccc1` [H2L^1, 2-((2-(benzylamino)pyridin-3-ylimino)methyl)phenol], the IC50 in assay [1] (setting [4]) was 75 ± 0.2 µM; in assay [2] (setting [5]), 70.9 ± 0.4 µM; in assay [3] (Homo sapiens, MCF-10A), more than 100 µM.

`Oc1ccc(Br)cc1C=Nc1cccnc1NCc1ccccc1` [H2L^2, 2-((2-(benzylamino)pyridin-3-ylimino)methyl)-4-bromophenol]: the 50% inhibitory concentration (IC50) is 81.6 ± 0.6 µM in assay [1] (setting [4]); 81.6 ± 0.6 µM in assay [2] (setting [5]); more than 100 µM in assay [3] (Homo sapiens, MCF-10A).

As for `Oc1ccc2ccccc2c1C=Nc1cccnc1NCc1ccccc1` [H2L^3, 1-((2-(benzylamino)pyridin-3-ylimino)methyl)naphthalen-2-ol], the half-inhibitory concentration (IC50) in assay [1] (setting [4]) was 87.01 ± 0.3 µM; in assay [2] (setting [5]) it was 112.4 ± 0.6 µM; in assay [3] (Homo sapiens, MCF-10A), more than 100 µM.

With `CCN(CC)c1ccc(C=Nc2cccnc2NCc2ccccc2)c(O)c1` [H2L^4, 2-((2-(benzylamino)pyridin-3-ylimino)methyl) −5-(diethylamino)phenol], the half-inhibitory concentration (IC50) in assay [1] (setting [4]) is 81.1 ± 0.2 µM; in assay [2] (setting [5]), 104.6 ± 0.2 µM; in assay [3] (Homo sapiens, MCF-10A) it was more than 100 µM.

As to `Oc1ccc(Br)cc1C=Nc1cccnc1NC1CCCCC1` [H2L^5, 4-bromo-2-((2-(cyclohexylamino)pyridin-3-ylimino)methyl)phenol], the IC50 in assay [1] (setting [4]) was 82.2 ± 0.6 µM; in assay [2] (setting [5]) it was 88.81 ± 0.81 µM; in assay [3] (Homo sapiens, MCF-10A), more than 100 µM.

On to `CCN(CC)c1ccc(C=Nc2cccnc2NC2CCCCC2)c(O)c1` [H2L^6, 2-((2-(cyclohexylamino)pyridin-3-ylimino)methyl)-5-(diethylamino)phenol], for which the IC50 in assay [1] (setting [4]) was 96 ± 0.4 µM; in assay [2] (setting [5]), 99.6 ± 0.41 µM; in assay [3] (Homo sapiens, MCF-10A), more than 100 µM.

Consider `Cc1ccccc1Nc1ncccc1N=Cc1cc(Br)ccc1O` [H2L^7, 2-((2-(o-toluidino)pyridin-3-ylimino)methyl)-4-bromophenol], for which the half-maximal inhibitory concentration (IC50) in assay [1] (setting [4]) is 85.1 ± 0.4 µM; in assay [2] (setting [5]), 88.3 ± 0.51 µM; in assay [3] (Homo sapiens, MCF-10A), more than 100 µM.

As to `CCN(CC)c1ccc(C=Nc2cccnc2Nc2ccccc2C)c(O)c1` [H2L^8, 2-((2-(o-toluidino)pyridin-3-ylimino)methyl)-5-(diethylamino)phenol], the IC50 was 83.6 ± 0.3 µM in assay [1] (setting [4]); 88.3 ± 0.3 µM in assay [2] (setting [5]); more than 100 µM in assay [3] (Homo sapiens, MCF-10A).

On to `O=[N+]([O-])c1cccnc1NCc1ccccc1` [compound 1, N-benzyl-3-nitropyridin-2-amine], for which the IC50 in assay [1] (setting [4]) was 110 ± 0.4 µM; in assay [2] (setting [5]) it was 122 ± 0.8 µM; in assay [3] (Homo sapiens, MCF-10A), more than 100 µM.

As to `O=[N+]([O-])c1cccnc1NC1CCCCC1` [compound 2, N-cyclohexyl-3-nitropyridin-2-amine], the half-inhibitory concentration (IC50) in assay [1] (setting [4]) was 110.2 ± 0.3 µM; in assay [2] (setting [5]), 118 ± 0.3 µM; in assay [3] (Homo sapiens, MCF-10A) it was more than 100 µM.

For `Cc1ccccc1Nc1ncccc1[N+](=O)[O-]` [compound 3, 3-nitro-N-o-tolylpyridin-2-amine], the IC50 in assay [1] (setting [4]) was 112 ± 0.41 µM; in assay [2] (setting [5]), 120 ± 0.3 µM; in assay [3] (Homo sapiens, MCF-10A), more than 100 µM.

As for `Nc1cccnc1NCc1ccccc1` [compound 4, N^2-benzylpyridine-2,3-diamine], the IC50 in assay [1] (setting [4]) was 108 ± 0.2 µM; in assay [2] (setting [5]), 109 ± 0.6 µM; in assay [3] (Homo sapiens, MCF-10A) it was more than 100 µM.

Turning to `Nc1cccnc1NC1CCCCC1` [compound 5, N^2-cyclohexylpyridine-2,3-diamine], the concentration for half-maximal inhibition (IC50) was 109 ± 0.8 µM in assay [1] (setting [4]); 112 ± 0.41 µM in assay [2] (setting [5]); more than 100 µM in assay [3] (Homo sapiens, MCF-10A).

As for `Cc1ccccc1Nc1ncccc1N` [compound 6, N^2-o-tolylpyridine-2,3-diamine], the IC50 is 108 ± 0.2 µM in assay [1] (setting [4]); 112 ± 0.2 µM in assay [2] (setting [5]); more than 100 µM in assay [3] (Homo sapiens, MCF-10A).
